From ChEMBL document CHEMBL5696442, “Discovery of type II inhibitors of TGFβ-activated kinase 1 (TAK1) and mitogen-activated protein kinase kinase kinase kinase 2 (MAP4K2)” (J Med Chem, 2015) come the findings set out here.

A short description of series [1]: Cmax in Swiss albino mouse at 10 mg/kg, po measured upto 24 hrs by LC/MS/MS analysis. The class given is ADME, organism-based. As to conditions: in vivo.
The target of series [2] is Mitogen-activated protein kinase 9 (Homo sapiens, UniProt P45984). Nature of the series: Inhibition of JNK2 Lys2 labeling site in human A-375 cells at 5 uM by KiNativ Profiling analysis relative to control. It is filed as cell-based.
Series [3] has as its target Calcium/calmodulin-dependent protein kinase type 1 (Homo sapiens) (UniProt Q14012). Nature of the series: Inhibition of CAMK1 alpha Lys1 labeling site in human A-375 cells at 5 uM by KiNativ Profiling analysis relative to control. It is filed as cell-based. The essentials: (§1)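 Intact A375 melanoma cells were treated with compound at 5 or 0.5 μM, then lysed. Lysate kinases were labeled with a lysine-reactive ATP or ADP-biotin probe (KiNativ). Inhibition is read as protection of each kinase labeling site from probe labeling.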

Series [4] concerns the target Cyclin-dependent kinase 2 (Homo sapiens) (UniProt P24941). Nature of the series: Inhibition of CDK2 Lys1 labeling site in human A-375 cells at 5 uM by KiNativ Profiling analysis relative to control. The class given is cell-based. The essentials: as §1
In series [5] the target is Serine/threonine-protein kinase Chk2 (Homo sapiens) (UniProt O96017). Nature of the series: Inhibition of CHK2 Lys1 labeling site in human A-375 cells at 5 uM by KiNativ Profiling analysis relative to control. It is filed as cell-based. The essentials:
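Live A375 melanoma cells were treated with compound at 5 or 0.5 μM. The cells were then lysed, and the lysates were labeled with a lysine-reactive ATP or ADP-biotin acyl probe (KiNativ). Inhibition is the compound's protection of each kinase labeling-site peptide from probe labeling, relative to untreated control.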

For series [6], the target named is Serine/threonine-protein kinase 26 (Homo sapiens) (UniProt Q9P289). Nature of the series: Inhibition of MST4 ACT labeling site in human A-375 cells at 5 uM by KiNativ Profiling analysis relative to control. It is filed as cell-based.
For series [7], the target named is Serine/threonine-protein kinase Nek7 (Homo sapiens) (UniProt Q8TDX7). The experiment in a line: Inhibition of NEK7 Lys1 labeling site in human A-375 cells at 5 uM by KiNativ Profiling analysis relative to control. It is filed as cell-based.
Series [8] concerns the target T1, Serine/threonine-protein kinase ULK3 (Homo sapiens) (UniProt Q6PHR2).
T1 sequence (whole entry): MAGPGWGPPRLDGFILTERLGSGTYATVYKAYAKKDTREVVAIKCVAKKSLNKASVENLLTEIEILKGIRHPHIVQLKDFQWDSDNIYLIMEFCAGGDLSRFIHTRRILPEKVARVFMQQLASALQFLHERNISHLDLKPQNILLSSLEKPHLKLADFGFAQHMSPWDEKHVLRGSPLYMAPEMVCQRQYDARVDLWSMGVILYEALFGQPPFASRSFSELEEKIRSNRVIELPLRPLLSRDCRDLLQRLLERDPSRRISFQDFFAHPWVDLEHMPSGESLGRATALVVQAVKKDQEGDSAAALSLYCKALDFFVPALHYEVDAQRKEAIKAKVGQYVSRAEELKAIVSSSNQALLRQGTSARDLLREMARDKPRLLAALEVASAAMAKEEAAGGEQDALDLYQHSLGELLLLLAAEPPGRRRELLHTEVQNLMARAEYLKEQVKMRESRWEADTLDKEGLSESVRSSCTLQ
The experiment in a line: Inhibition of ULK3 Lys2 labeling site in human A-375 cells at 5 uM by KiNativ Profiling analysis relative to control. It is filed as cell-based.

Series [9] concerns the target Mitogen-activated protein kinase 7 (Homo sapiens) (UniProt Q13164). The experiment in a line: Inhibition of Erk5 Lys2 labeling site in human A-375 cells at 0.5 uM by KiNativ Profiling analysis relative to control. The class given is cell-based. The essentials:
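Live A375 melanoma cells were treated with compound at 0.5 or 5 μM, then lysed. Lysates were labeled with a lysine-reactive ATP or ADP-biotin probe. The read-out was protection of each kinase probe-labeling site from labeling, relative to control.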

The target of series [10] is Ribosomal protein S6 kinase alpha-3 (Homo sapiens) (UniProt P51812). Nature of the series: Inhibition of RSK2 domain2 Lys2 labeling site in human A-375 cells at 0.5 uM by KiNativ Profiling analysis relative to control. The class given is cell-based. The essentials: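 Live A375 melanoma cells treated with compound at 5 or 0.5 μM, then lysed. Lysate kinases were labeled with a lysine-reactive ATP or ADP-biotin probe. Inhibition was read as protection of labeling sites from the probe.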

Series [11] deals with Cyclin-dependent kinase 1 (Homo sapiens) (UniProt P06493). The experiment in a line: Inhibition of CDC2 Lys2 labeling site harbouring VLHRDLKPQNLLIDDKGTIK in human A-375 cells at 0.05 uM by KiNativ Profiling analysis relative to control. It is filed as cell-based.
Series [12] addresses Dual specificity mitogen-activated protein kinase kinase 2 (Homo sapiens) (UniProt P36507). The experiment in a line: Inhibition of MAP2K2 Lys2 labeling site in human A-375 cells at 0.05 uM by KiNativ Profiling analysis relative to control. It is filed as cell-based.
Series [13] addresses Serine/threonine-protein kinase 24 (Homo sapiens) (UniProt Q9Y6E0). The experiment in a line: Inhibition of MST3 Lys2 labeling site harbouring DIKAANVLLSEHGEVK in human A-375 cells at 0.05 uM by KiNativ Profiling analysis relative to control. The class given is cell-based.
For series [14], the target named is T2, Serine/threonine-protein kinase Nek8 (Homo sapiens) (UniProt Q86SG6).
T2 sequence (whole entry): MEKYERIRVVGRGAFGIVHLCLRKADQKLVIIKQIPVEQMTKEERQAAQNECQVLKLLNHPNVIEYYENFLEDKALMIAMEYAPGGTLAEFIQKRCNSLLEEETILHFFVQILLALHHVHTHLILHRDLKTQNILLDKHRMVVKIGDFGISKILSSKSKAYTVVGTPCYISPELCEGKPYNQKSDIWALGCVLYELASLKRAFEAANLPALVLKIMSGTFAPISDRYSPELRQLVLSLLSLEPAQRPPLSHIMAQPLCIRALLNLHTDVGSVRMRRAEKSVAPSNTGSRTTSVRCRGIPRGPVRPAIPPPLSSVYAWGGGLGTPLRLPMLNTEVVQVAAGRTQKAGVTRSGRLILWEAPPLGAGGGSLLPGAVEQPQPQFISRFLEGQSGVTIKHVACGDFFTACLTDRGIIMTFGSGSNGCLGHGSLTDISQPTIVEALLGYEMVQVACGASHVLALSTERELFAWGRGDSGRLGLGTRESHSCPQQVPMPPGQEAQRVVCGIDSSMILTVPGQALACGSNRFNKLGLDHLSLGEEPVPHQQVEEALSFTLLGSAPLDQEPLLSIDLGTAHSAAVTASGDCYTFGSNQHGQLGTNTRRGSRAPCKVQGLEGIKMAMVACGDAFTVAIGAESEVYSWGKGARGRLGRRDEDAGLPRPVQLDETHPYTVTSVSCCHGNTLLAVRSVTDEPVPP
Nature of the series: Inhibition of NEK8 Lys2 labeling site in human A-375 cells at 0.05 uM by KiNativ Profiling analysis relative to control. The class given is cell-based.

For series [15], the target named is Cyclin-dependent kinase 11B (Homo sapiens) (UniProt P21127). The experiment in a line: Inhibition of PITSLRE Lys2 labeling site in human A-375 cells at 0.05 uM by KiNativ Profiling analysis relative to control. It is filed as cell-based.
For series [16], the target named is Protein kinase C alpha type (Homo sapiens) (UniProt P17252). Nature of the series: Inhibition of PKCa Lys2 labeling site in human A-375 cells at 0.05 uM by KiNativ Profiling analysis relative to control. The class given is cell-based.

Chain of Serine/threonine-protein kinase Chk2 (Homo sapiens) (O96017 whole entry): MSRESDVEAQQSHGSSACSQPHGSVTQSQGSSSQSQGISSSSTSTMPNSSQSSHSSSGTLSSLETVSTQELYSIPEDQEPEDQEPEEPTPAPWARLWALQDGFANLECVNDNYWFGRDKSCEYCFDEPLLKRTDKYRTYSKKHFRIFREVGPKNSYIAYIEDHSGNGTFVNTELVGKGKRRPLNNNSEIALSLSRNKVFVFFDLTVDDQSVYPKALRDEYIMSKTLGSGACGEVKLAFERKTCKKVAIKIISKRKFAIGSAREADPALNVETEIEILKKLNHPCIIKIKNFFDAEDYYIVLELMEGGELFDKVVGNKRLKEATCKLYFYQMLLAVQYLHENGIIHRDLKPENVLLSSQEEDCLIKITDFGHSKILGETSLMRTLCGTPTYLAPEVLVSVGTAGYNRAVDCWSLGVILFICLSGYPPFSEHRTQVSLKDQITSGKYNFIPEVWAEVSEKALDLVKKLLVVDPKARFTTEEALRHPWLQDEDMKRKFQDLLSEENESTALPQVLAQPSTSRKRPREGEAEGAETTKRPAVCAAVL
Chain of Ribosomal protein S6 kinase alpha-3 (Homo sapiens) (P51812 whole entry, the tested form may be a part): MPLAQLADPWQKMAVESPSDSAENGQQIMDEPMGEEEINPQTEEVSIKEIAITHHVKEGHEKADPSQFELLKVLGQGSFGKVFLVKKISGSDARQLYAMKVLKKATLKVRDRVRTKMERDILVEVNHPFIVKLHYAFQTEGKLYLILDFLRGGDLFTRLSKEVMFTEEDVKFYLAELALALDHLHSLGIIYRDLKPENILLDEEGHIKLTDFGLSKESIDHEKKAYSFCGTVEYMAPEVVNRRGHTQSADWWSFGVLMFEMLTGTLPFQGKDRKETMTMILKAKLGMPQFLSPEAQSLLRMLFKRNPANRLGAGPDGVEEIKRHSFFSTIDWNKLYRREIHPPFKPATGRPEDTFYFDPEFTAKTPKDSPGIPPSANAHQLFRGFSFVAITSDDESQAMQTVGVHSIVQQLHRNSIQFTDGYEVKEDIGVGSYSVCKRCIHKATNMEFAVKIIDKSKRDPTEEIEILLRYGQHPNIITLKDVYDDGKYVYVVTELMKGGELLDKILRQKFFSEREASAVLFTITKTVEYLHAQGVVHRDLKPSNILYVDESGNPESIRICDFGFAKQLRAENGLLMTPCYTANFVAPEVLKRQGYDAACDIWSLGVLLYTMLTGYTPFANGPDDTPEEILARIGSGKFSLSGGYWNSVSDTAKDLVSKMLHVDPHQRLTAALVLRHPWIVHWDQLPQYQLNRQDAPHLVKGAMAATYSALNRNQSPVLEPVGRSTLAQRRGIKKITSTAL
Chain of Cyclin-dependent kinase 11B (Homo sapiens) (P21127 whole entry): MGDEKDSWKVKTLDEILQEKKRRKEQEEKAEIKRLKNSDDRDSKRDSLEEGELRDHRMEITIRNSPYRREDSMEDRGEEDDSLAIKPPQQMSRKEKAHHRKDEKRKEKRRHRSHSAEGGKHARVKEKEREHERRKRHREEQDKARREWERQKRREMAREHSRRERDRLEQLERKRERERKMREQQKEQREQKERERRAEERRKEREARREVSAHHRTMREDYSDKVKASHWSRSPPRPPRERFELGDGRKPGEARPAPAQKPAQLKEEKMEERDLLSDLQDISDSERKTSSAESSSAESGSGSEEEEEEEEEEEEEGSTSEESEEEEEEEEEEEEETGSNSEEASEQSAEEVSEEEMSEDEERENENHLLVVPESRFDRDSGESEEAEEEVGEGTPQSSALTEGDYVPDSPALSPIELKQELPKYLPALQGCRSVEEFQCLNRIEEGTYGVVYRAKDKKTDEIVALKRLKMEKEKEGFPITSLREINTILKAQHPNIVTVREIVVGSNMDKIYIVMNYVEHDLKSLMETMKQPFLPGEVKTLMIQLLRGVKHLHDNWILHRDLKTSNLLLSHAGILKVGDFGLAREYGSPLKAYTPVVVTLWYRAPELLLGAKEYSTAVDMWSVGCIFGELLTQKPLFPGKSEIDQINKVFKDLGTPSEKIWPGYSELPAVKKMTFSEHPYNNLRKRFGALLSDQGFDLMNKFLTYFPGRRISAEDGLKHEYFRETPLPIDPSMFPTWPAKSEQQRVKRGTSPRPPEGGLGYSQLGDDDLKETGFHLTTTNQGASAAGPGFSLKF
Chain of Calcium/calmodulin-dependent protein kinase type 1 (Homo sapiens) (Q14012 whole entry, looked up): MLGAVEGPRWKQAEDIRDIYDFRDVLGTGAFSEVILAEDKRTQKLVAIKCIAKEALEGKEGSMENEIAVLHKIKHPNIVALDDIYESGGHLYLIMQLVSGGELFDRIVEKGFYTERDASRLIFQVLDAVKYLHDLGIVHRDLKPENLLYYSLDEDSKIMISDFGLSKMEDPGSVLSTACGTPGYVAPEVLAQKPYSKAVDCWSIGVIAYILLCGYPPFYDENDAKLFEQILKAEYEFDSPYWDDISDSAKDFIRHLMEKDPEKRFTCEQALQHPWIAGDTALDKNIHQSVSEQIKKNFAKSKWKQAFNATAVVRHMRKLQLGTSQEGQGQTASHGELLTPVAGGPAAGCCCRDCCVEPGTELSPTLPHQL
Chain of Mitogen-activated protein kinase 9 (P45984 whole entry, looked up): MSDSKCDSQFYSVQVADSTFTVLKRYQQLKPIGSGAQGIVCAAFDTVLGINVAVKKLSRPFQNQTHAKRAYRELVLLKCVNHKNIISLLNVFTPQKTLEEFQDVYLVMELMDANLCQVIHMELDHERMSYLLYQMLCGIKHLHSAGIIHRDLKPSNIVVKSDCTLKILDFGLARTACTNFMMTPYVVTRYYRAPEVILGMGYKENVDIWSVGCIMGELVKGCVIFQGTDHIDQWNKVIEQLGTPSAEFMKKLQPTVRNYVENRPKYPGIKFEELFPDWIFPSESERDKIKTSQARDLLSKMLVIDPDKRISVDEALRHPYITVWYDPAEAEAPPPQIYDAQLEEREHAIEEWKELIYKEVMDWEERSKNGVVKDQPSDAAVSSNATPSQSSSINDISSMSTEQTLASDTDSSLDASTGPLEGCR
Chain of Serine/threonine-protein kinase Nek7 (Homo sapiens) (Q8TDX7 whole entry, looked up): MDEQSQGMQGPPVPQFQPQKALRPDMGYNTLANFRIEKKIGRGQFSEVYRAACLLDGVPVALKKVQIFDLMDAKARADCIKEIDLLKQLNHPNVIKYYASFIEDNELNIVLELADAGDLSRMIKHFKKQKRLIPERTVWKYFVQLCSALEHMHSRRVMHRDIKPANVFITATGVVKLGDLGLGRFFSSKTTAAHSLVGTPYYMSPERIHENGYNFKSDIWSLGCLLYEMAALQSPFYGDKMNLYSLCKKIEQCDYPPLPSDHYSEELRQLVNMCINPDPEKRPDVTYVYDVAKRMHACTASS
Chain of Cyclin-dependent kinase 1 (Homo sapiens) (P06493 whole entry, looked up): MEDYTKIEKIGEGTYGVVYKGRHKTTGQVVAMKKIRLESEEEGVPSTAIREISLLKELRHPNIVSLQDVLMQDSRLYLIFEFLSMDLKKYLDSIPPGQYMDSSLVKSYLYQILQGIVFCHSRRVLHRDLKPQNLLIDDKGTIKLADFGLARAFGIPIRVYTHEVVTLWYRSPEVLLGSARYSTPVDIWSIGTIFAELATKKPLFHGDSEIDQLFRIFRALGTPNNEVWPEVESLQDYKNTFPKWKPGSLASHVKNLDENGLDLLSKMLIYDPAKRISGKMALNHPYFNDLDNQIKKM
Chain of Mitogen-activated protein kinase 7 (Homo sapiens) (Q13164 2-816 limits assumed): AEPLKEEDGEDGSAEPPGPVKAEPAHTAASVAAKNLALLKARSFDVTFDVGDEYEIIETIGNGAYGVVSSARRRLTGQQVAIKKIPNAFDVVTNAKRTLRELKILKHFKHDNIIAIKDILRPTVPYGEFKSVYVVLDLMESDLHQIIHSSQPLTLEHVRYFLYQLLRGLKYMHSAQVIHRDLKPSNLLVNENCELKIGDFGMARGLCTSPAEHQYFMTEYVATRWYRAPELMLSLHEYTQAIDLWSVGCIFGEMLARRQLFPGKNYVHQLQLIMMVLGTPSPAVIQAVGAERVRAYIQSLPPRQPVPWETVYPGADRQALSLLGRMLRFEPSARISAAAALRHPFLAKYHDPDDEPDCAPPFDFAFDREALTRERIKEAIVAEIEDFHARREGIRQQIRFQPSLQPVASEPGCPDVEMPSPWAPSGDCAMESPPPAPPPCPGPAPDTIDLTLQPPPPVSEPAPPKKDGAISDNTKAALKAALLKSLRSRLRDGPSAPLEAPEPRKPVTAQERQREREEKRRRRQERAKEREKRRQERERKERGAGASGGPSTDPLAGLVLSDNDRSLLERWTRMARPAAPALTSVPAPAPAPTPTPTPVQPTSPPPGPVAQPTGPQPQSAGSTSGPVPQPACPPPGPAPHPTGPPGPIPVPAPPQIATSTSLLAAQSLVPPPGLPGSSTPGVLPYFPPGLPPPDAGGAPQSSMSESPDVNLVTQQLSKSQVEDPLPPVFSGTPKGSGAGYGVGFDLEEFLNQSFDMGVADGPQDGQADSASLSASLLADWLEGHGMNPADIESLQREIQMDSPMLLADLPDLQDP

As to `CCN1CCN(Cc2ccc(NC(=O)c3ccc(C)c(/C=C/c4cnc5[nH]ccc5c4OC)c3)cc2C(F)(F)F)CC1`, in series [1], the peak level (Cmax) was 163 ng/mL. The inhibition in [2] was 76.9%; in series [3], 31.9%; in series [4], 17.6%; in [5], 11.5%; in [6] it was 13.7%; in [7] it was -1.8%. Further, the inhibition in series [8] was 52.5%; in series [9], 14%; in series [10] it was 6.2%; in [11], 6.4%; in [12] it was -8.3%; in series [13], 3.2%. Besides, the inhibition in [14] was -9.3%; in series [15] it was -3.9%; in series [16] it was 58%.

In series [1], `CCN1CCN(Cc2ccc(NC(=O)c3ccc(C)c(Oc4ccnc5[nH]ccc45)c3)cc2C(F)(F)F)CC1` had a Cmax of 316 ng/mL. The inhibition in [2] came out at 90.3%; in [3], 91.8%; in [4], 37.3%; in series [5], 5.1%; in series [6], 35.1%; in [7] it was 0.3%. Besides, the inhibition in series [8] was 44.8%; in series [9], 6.8%; in series [10], -0.1%; in series [11], -2.9%; in series [12] it was 6.1%; in [13], -2.7%. For the same compound, the inhibition is -1.6% in [14], -4.6% in [15] and 45.3% in [16].
